Measured values published in ChEMBL document CHEMBL4837210 (Eur J Med Chem, 2021).

Assays:
Type in all cases: functional
Streptococcus pyogenes [1] = assay: Antibacterial activity against erythromycin-resistant Streptococcus pyogenes 2 assessed as bacterial growth inhibition incubated for 24 hrs by CLSI protocol based broth microdilution method
Bacillus subtilis = assay: Antibacterial activity against penicillin-susceptible Bacillus subtilis ATCC 9372 assessed as bacterial growth inhibition incubated for 24 hrs by CLSI protocol based broth microdilution method
Staphylococcus aureus [2] = assay: Antibacterial activity against penicillin-resistant Staphylococcus aureus assessed as inhibition of bacterial growth measured by broth microdilution method; conditions: time 24 hrs
How it was run: (§1)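 Broth microdilution MIC. A 0.5 McFarland suspension was diluted 10-fold and added at 1.5 × 10⁷ cfu/mL to 2-fold dilutions (0.125–64) in Mueller Hinton broth. Incubated aerobically 24 h at 37 °C. MIC was the lowest concentration with no visible turbidity.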

Pseudomonas aeruginosa = assay: Antibacterial activity against penicillin-susceptible Pseudomonas aeruginosa ATCC27853 assessed as bacterial growth inhibition incubated for 24 hrs by CLSI protocol based broth microdilution method
[3] = tested on: Staphylococcus epidermidis; assay: Antibacterial activity against penicillin-resistant Staphylococcus epidermidis assessed as inhibition of bacterial growth measured by broth microdilution method; conditions: time 24 hrs
Staphylococcus aureus [4] = assay: Antibacterial activity against methicillin-resistant Staphylococcus aureus ATCC 43300 assessed as inhibition of bacterial growth by broth microdilution method; conditions: time 24 hrs; how it was run: as §1
Staphylococcus aureus [5] = assay: Antibacterial activity against erythromycin-susceptible Staphylococcus aureus ATCC 25923 assessed as bacterial growth inhibition incubated for 24 hrs by CLSI protocol based broth microdilution method
Bacillus pumilus = assay: Antibacterial activity against penicillin-susceptible Bacillus pumilus CMCC 63202 assessed as bacterial growth inhibition by broth dilution method; conditions: time 24 hrs
How it was run: (§2)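 Broth microdilution in Mueller Hinton broth. A 0.5 McFarland suspension was diluted tenfold, giving an inoculum of 1.5 × 10⁷ cfu/mL. This was added to 2-fold serial compound dilutions from […]. Plates were incubated aerobically at 37 °C for 24 h. MIC was the lowest concentration with no visible turbidity.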

Staphylococcus aureus [6] = assay: Antibacterial activity against Staphylococcus aureus assessed as inhibition of bacterial growth measured by broth microdilution method; conditions: time 24 hrs; how it was run: as §2
Escherichia coli = assay: Antibacterial activity against penicillin-susceptible Escherichia coli ATCC 25922 assessed as inhibition of bacterial growth measured by broth microdilution method; conditions: time 24 hrs; how it was run: as §2
Streptococcus pyogenes [7] = assay: Antibacterial activity against erythromycin-susceptible Streptococcus pyogenes clinical isolate 1 assessed as bacterial growth inhibition incubated for 24 hrs by CLSI protocol based broth microdilution method

| SMILES | MIC (Streptococcus pyogenes [1]) | MIC (Bacillus subtilis) | MIC (Staphylococcus aureus [2]) | MIC (Pseudomonas aeruginosa) | MIC [3] | MIC (Staphylococcus aureus [4]) | MIC (Staphylococcus aureus [5]) | MIC (Bacillus pumilus) | MIC (Staphylococcus aureus [6]) | MIC (Escherichia coli) | MIC (Streptococcus pyogenes [7]) |
| --- | --- | --- | --- | --- | --- | --- | --- | --- | --- | --- | --- |
| Cc1ccc(/C=C/c2c3ccccc3[n+](C)c3ccccc23)cc1.[I-] | 0.5 µg/mL | 1 µg/mL | 8 µg/mL | > 64 µg/mL | 2 µg/mL | 4 µg/mL | 0.5 µg/mL | 0.5 µg/mL | 1 µg/mL | 64 µg/mL | 0.25 µg/mL |
| Cc1ccc(-c2c3ccccc3[n+](C)c3ccccc23)cc1.[I-] | 16 µg/mL | 4 µg/mL | > 64 µg/mL | > 64 µg/mL | 64 µg/mL | 64 µg/mL | 1 µg/mL | 8 µg/mL | 4 µg/mL | > 64 µg/mL | 4 µg/mL |
| C[n+]1c2ccccc2c(-c2ccccc2)c2ccccc21.[I-] | 32 µg/mL | 16 µg/mL | > 64 µg/mL | > 64 µg/mL | > 64 µg/mL | > 64 µg/mL | 2 µg/mL | 32 µg/mL | 8 µg/mL | > 64 µg/mL | 8 µg/mL |
| CCOc1ccc(/C=C/c2c3ccccc3[n+](C)c3ccccc23)cc1.[I-] | 0.5 µg/mL | 2 µg/mL | 8 µg/mL | > 64 µg/mL | 4 µg/mL | 2 µg/mL | 0.5 µg/mL | 16 µg/mL | 1 µg/mL | > 64 µg/mL | < 0.125 µg/mL |
| C[n+]1c2ccccc2c(-c2cccc([N+](=O)[O-])c2)c2ccccc21.[I-] | 64 µg/mL | 64 µg/mL | > 64 µg/mL | > 64 µg/mL | > 64 µg/mL | 64 µg/mL | 16 µg/mL | > 64 µg/mL | 32 µg/mL | > 64 µg/mL | 16 µg/mL |
| CCCCCNc1c2ccccc2[n+](C)c2ccccc12.[Cl-] | 32 µg/mL | 64 µg/mL | 64 µg/mL | > 64 µg/mL | 64 µg/mL | > 64 µg/mL | > 64 µg/mL | > 64 µg/mL | > 64 µg/mL | > 64 µg/mL | 16 µg/mL |
| C[n+]1c2ccccc2c(-c2ccc(OC(F)(F)F)cc2)c2ccccc21.[I-] | 4 µg/mL | 4 µg/mL | 64 µg/mL | > 64 µg/mL | 32 µg/mL | 2 µg/mL | 0.5 µg/mL | 8 µg/mL | 2 µg/mL | > 64 µg/mL | 1 µg/mL |
| C[n+]1c2ccccc2c(-c2cccc(F)c2)c2ccccc21.[I-] | 16 µg/mL | 16 µg/mL | > 64 µg/mL | > 64 µg/mL | > 64 µg/mL | > 64 µg/mL | 8 µg/mL | 32 µg/mL | 16 µg/mL | > 64 µg/mL | 4 µg/mL |
| C[n+]1c2ccccc2c(C#Cc2ccccc2)c2ccccc21.[I-] | 8 µg/mL | 2 µg/mL | 4 µg/mL | > 64 µg/mL | 4 µg/mL | 2 µg/mL | 2 µg/mL | 8 µg/mL | 2 µg/mL | > 64 µg/mL | 4 µg/mL |
| CCCc1ccc(-c2c3ccccc3[n+](C)c3ccccc23)cc1.[I-] | 4 µg/mL | 1 µg/mL | 16 µg/mL | > 64 µg/mL | 8 µg/mL | 4 µg/mL | 0.25 µg/mL | 2 µg/mL | 0.25 µg/mL | > 64 µg/mL | 1 µg/mL |
| COc1ccc(/C=C/c2c3ccccc3[n+](C)c3ccccc23)cc1OC.[I-] | 4 µg/mL | 8 µg/mL | 64 µg/mL | > 64 µg/mL | 32 µg/mL | 16 µg/mL | 4 µg/mL | 1 µg/mL | 8 µg/mL | > 64 µg/mL | 2 µg/mL |
| COc1ccccc1/C=C/c1c2ccccc2[n+](C)c2ccccc12.[I-] | 0.5 µg/mL | 1 µg/mL | 16 µg/mL | > 64 µg/mL | 8 µg/mL | 4 µg/mL | 0.25 µg/mL | 2 µg/mL | 1 µg/mL | > 64 µg/mL | 0.25 µg/mL |
| Cc1ccccc1-c1c2ccccc2[n+](C)c2ccccc12.[I-] | > 64 µg/mL | 32 µg/mL | > 64 µg/mL | > 64 µg/mL | > 64 µg/mL | > 64 µg/mL | 8 µg/mL | > 64 µg/mL | 64 µg/mL | > 64 µg/mL | 64 µg/mL |
| C[n+]1c2ccccc2c(/C=C/c2ccccc2)c2ccccc21.[I-] | 0.5 µg/mL | 1 µg/mL | 8 µg/mL | > 64 µg/mL | 8 µg/mL | 4 µg/mL | 0.5 µg/mL | 2 µg/mL | 2 µg/mL | > 64 µg/mL | 0.25 µg/mL |
| Cc1ccccc1C#Cc1c2ccccc2[n+](C)c2ccccc12.[I-] | 16 µg/mL | 8 µg/mL | 8 µg/mL | > 64 µg/mL | 16 µg/mL | 4 µg/mL | 4 µg/mL | 8 µg/mL | 2 µg/mL | > 64 µg/mL | 8 µg/mL |
| O=C(O)c1cn(C2CC2)c2cc(N3CCNCC3)c(F)cc2c1=O [CIPROFLOXACIN] | – | – | > 64 µg/mL | – | > 64 µg/mL | – | – | – | – | – | – |
| CCCCc1ccc(C#Cc2c3ccccc3[n+](C)c3ccccc23)cc1.[I-] | 8 µg/mL | 4 µg/mL | 8 µg/mL | > 64 µg/mL | 8 µg/mL | 4 µg/mL | 4 µg/mL | 2 µg/mL | 4 µg/mL | > 64 µg/mL | 8 µg/mL |
| CCc1ccc(-c2c3ccccc3[n+](C)c3ccccc23)cc1.[I-] | 4 µg/mL | 2 µg/mL | 64 µg/mL | > 64 µg/mL | 32 µg/mL | 16 µg/mL | 0.25 µg/mL | 4 µg/mL | 1 µg/mL | > 64 µg/mL | 2 µg/mL |
| CC(C)Nc1c2ccccc2[n+](C)c2ccccc12.[Cl-] | > 64 µg/mL | > 64 µg/mL | – | > 64 µg/mL | > 64 µg/mL | > 64 µg/mL | > 64 µg/mL | > 64 µg/mL | > 64 µg/mL | > 64 µg/mL | > 64 µg/mL |
| C[n+]1c2ccccc2c(Nc2ccccc2)c2ccccc21.[Cl-] | > 64 µg/mL | > 64 µg/mL | – | > 64 µg/mL | > 64 µg/mL | > 64 µg/mL | > 64 µg/mL | > 64 µg/mL | > 64 µg/mL | > 64 µg/mL | > 64 µg/mL |
| CCCNc1c2ccccc2[n+](C)c2ccccc12.[Cl-] | 64 µg/mL | > 64 µg/mL | – | > 64 µg/mL | 64 µg/mL | > 64 µg/mL | > 64 µg/mL | > 64 µg/mL | > 64 µg/mL | > 64 µg/mL | 32 µg/mL |
| C[n+]1c2ccccc2c(Nc2nccs2)c2ccccc21.[Cl-] | > 64 µg/mL | > 64 µg/mL | – | > 64 µg/mL | > 64 µg/mL | > 64 µg/mL | > 64 µg/mL | > 64 µg/mL | > 64 µg/mL | > 64 µg/mL | > 64 µg/mL |
| C[n+]1c2ccccc2c(NC2CC2)c2ccccc21.[Cl-] | 64 µg/mL | > 64 µg/mL | – | > 64 µg/mL | > 64 µg/mL | > 64 µg/mL | > 64 µg/mL | > 64 µg/mL | > 64 µg/mL | > 64 µg/mL | > 64 µg/mL |
